# Screening data as filed in PubChem.
# Most compounds without a hit are left out; they make up all but 1.4% or so of the library.
# ABCB6 inh 2 = ABCB6 transporter inhibitors, primary screen, K562-ABCB6 cells, flow cytometry, MLPCN library | ATP-binding cassette sub-family B member 6 (Homo sapiens), Q9NP58 | K562-ABCB6 porphyrin accumulation, 1 h; stronger effect = lower value | fluorescence ratio to DMSO, % at 10 µM | hit rate 0.19% among 360,000 | AID 602162, 2011;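 active = fluorescence ratio to DMSO below 75%, the collection mean minus 3 SD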;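 also: signal is porphyrin accumulated inside mitochondria; 100% equals median channel fluorescence of DMSO control wells; lower ratio means ABCB6 inhibition with less porphyrin fluorescence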
# CHT PAM = CHT positive allosteric modulators, primary screen, cell-based, membrane potential dye, choline EC20. B-score at 10 µM. CHT-expressing cells; stronger effect = higher value; LV-AA mutant CHT in HEK293 cells. AID 488977, 2010. hit rate 0.49% among 310,000;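 active = initial fluorescence not abnormally high and integrated response B-score, plate-corrected, over 3 SD above library mean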
# Target sequence (Q9GZV3 whole entry, looked up): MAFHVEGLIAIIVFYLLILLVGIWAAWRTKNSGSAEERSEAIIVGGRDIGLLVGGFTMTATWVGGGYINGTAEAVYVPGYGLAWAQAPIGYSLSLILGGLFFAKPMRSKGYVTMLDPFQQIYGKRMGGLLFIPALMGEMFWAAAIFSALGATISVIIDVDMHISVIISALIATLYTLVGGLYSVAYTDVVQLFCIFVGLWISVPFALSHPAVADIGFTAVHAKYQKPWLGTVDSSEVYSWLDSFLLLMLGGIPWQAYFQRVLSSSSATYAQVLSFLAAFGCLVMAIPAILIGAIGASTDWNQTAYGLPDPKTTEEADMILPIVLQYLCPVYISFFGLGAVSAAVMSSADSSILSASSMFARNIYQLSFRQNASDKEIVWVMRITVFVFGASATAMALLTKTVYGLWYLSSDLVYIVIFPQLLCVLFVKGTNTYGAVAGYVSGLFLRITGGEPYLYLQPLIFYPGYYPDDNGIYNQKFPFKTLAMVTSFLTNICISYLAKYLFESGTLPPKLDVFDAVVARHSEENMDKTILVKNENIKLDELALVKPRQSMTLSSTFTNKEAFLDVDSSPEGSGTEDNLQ
# TNAP inh no acc = human TNAP enzyme inhibitors, primary screen, biochemical, luminescent, no phosphate acceptor, uHTS; Alkaline phosphatase, tissue-nonspecific isozyme (Homo sapiens), P05186; purified TNAP, CDP-star luminescence, 30 min; inhibition, % at 20 µM; hit rate 0.26% among 200,000;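 active = tissue-nonspecific alkaline phosphatase inhibition above about 50% at 20 µM in the single-dose screen, limit read from the data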;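 also: 0% = DMSO negative control and 100% = EDTA positive control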
# TNAP inh hiacc = human TNAP enzyme inhibitors, primary screen, biochemical, luminescent, high phosphate acceptor level, uHTS. hit rate 0.03% among 200,000. AID 1135, 2008. Alkaline phosphatase, tissue-nonspecific isozyme (Homo sapiens), P05186. purified TNAP, CDP-star luminescence, 1 M DEA. inhibition, % at 20 µM;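 active = over 50% inhibition of tissue-nonspecific alkaline phosphatase at 20 µM in the single-dose screen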;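 also: plate controls were DMSO wells for no effect and EDTA-quenched wells as full inhibition for full effect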
# CHT block = inhibitors of human choline transporter CHT; High affinity choline transporter 1 (Homo sapiens), Q9GZV3; CHT-expressing cells, membrane potential dye, choline response; stronger effect = lower value; B-score at 10 µM; hit rate 0.86% among 310,000;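 active = B-score over 3 SD under the library average, and starting fluorescence ratio not unusually high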;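 also: choline stimulus applied at its EC90 after an EC20 pre-addition; B-score computed on integrated fluorescence ratio after choline addition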
# TNAP act hiacc = TNAP activators at high phosphate acceptor level, primary screen, biochemical, luminescence, uHTS; Alkaline phosphatase, tissue-nonspecific isozyme (Homo sapiens), P05186; purified TNAP, CDP-star luminescence, 1 M DEA, 30 min; stronger effect = higher value; 0 = EDTA background, 1 = DMSO-only activity; activation factor at 20 µM; 200,000 tested, under 10 active;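 active = activation factor at least 2 at 20 µM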
#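 Measured by: Luminescent substrate turnover signal | Test system: Human TNAP | Input: TNAP 1/800 final | Dosing: 20 µM single point | Schedule: 30 min, room temperature | Controls: EDTA wells as negative control, DMSO wells as positive control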
# CHT act confirm = CHT activators, confirmation, cell-based, membrane potential dye, duplicate. AID 504833, 2011. CHT-expressing cells, membrane potential dye fluorescence (FDSS); % of choline EC20–EC90 response window; HEK293 expressing CHT LV-AA mutant; choline added at its EC20. activation, % at 10 µM. hit rate 91% among 2,500. shares compounds with CHT PAM;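 active = primary screen active, with duplicate mean activation above negative control mean plus 3 SD, cut at about 11% in these data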
# HEK293 MP dye = membrane potential response in parental HEK293 cells, counter-screen for CHT activator project, cell-based, membrane potential dye | ratio readout change at 10 µM, hits read low | hit rate 62% among 2,500 | membrane potential dye fluorescence (FDSS); measured after EC20 choline addition | shares compounds with CHT PAM;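 active = duplicate-averaged ratio beyond 3 SD from buffer wells, up or down, though filed actives are nearly all decreases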
# * marks the source's active call; other numbers are inactive results; i = inactive; . = no result given.
SMILES,ABCB6 inh 2,CHT PAM,TNAP inh no acc,TNAP inh hiacc,CHT block,TNAP act hiacc,CHT act confirm,HEK293 MP dye
C[n+]1c2n(c3ccccc31)N=C(c1ccccc1)CS2,96,7.1*,-2,1,i,1,58*,-55*
CC(C)CN1CCC(=O)N([C@H](CSc2ccccc2)Cc2ccccc2)CC1,93,13*,.,.,i,.,42*,i
Cc1ccn2cc(-c3cccc(NS(C)(=O)=O)c3)nc2c1,99,6.3*,-6,-4,i,1,35*,-42*
CN(CC(=O)NC(=O)NC1CCCCC1)CC(=O)Nc1ccc(OC(F)(F)F)cc1,99,.,.,.,.,.,.,.
CCN(Cc1ccccc1)C(c1ccc(Cl)cc1)c1nnnn1C(C)(C)C (configuration not stated),99,7.2*,-2,0,i,1,32*,i
N#CC(=C(O)CN1CCN(c2ccccc2F)CC1)c1nc(-c2ccccc2)cs1,98,.,.,.,.,.,.,.
COc1ccc2[nH]c3c(=O)n(CCN4CCOCC4)cnc3c2c1,92,i,.,.,i,.,.,.
CCOc1ccc(N(C)S(=O)(=O)c2ccc3[nH]cc(C(=O)NCC(OC)OC)c(=O)c3c2)cc1,80,i,.,.,i,.,21*,i
C=CCn1c(SCC(=O)Nc2sccc2C(N)=O)nc2sc(C)c(C)c2c1=O,76,i,.,.,i,.,.,.
CC(C)Oc1ccc(CNC(=O)CCCN2C(=O)C(c3ccccc3)Oc3cccnc32)cc1 (configuration not stated),102,i,.,.,i,.,.,.
COc1ccc(OC)c(NC(=O)CS(=O)(=O)Cc2ccccc2)c1,104,.,.,.,.,.,.,.
CC(=O)Nc1nc2ccc(S(=O)(=O)N3CCCCC3)cc2s1,106,i,.,.,i,.,.,.
CN1CCN(C(CNC(=O)c2ccc(Br)o2)c2ccc(F)cc2)CC1 (configuration not stated),98,i,.,.,i,.,.,.
COc1cc2c(c(OC)c1OC)-c1ccc(SC)c(=O)cc1C(NC=O)CC2 (configuration not stated),96,.,.,.,.,.,.,.
C#CC1(O)CCC2C3CCC4=Cc5oncc5CC4(C)C3CCC21C (configuration not stated),98,.,.,.,.,.,.,.
OCCC1CN(Cc2cc3c(cc2Cl)OCO3)CCN1Cc1ccccc1 (configuration not stated),98,i,-2,-1,i,1,.,.
CC1CC(C)CN(S(=O)(=O)c2ccc(C(=O)N(c3ccccn3)C3CCCCC3)cc2)C1 (configuration not stated),97,i,-2,0,i,1,21*,i
CCOC(=O)C1CCN(C(=O)CNS(=O)(=O)c2cccs2)CC1,96,i,-12,-7,i,1.1,.,.
CCc1cccc(C)c1NC(=O)CN(C)Cc1ccccc1F,99,i,-4,-3,i,1,13*,i
CCC(=O)N1CCN(c2ccnc3cc(Cl)ccc23)CC1,99,7.6*,.,.,i,.,68*,-63*
COc1cc(/C=C2\C(=O)ON=C2c2ccccc2)cc(Br)c1O,113,i,.,.,i,.,.,.
NC(=O)CN1CCN(CCN2C(=O)c3cccc4cccc(c34)C2=O)CC1,102,i,.,.,i,.,43*,-33*
Cc1cc(C)n2nc(C(=O)N/N=C/c3cn(C)nc3C)nc2n1,105,i,.,.,i,.,48*,-30*
CC(C)Cn1c(N)c(C(=O)COC(=O)CCc2nc3ccccc3c(=O)[nH]2)c(=O)n(C)c1=O,100,.,.,.,.,.,.,.
COC(=O)CNC(c1ccccc1)c1cc(C)ccc1NC(=O)c1cccc(Cl)c1 (configuration not stated),93,6.9*,-5,-2,i,1,43*,i
SMILES,ABCB6 inh 2,CHT PAM,TNAP inh no acc,TNAP inh hiacc,CHT block,TNAP act hiacc,CHT act confirm,HEK293 MP dye
CC(=O)Nc1ccc(NC(=O)C(C)Oc2ccc(Cl)cc2Cl)cc1 (configuration not stated),104,i,-13,-4,i,1,.,.
CN1C(C(=O)N2CCc3ccccc3C2)=CC(c2ccc(F)cc2)=NS1(=O)=O,102,6.7*,.,.,i,.,13*,i
Cc1cc(N2CCN(S(=O)(=O)c3ccc(Cl)c(Cl)c3)CC2)c2ccccc2n1,84,i,-2,0,i,1,.,.
CCC(C)n1c(=N)c(C#N)cc2c(=O)n3cccc(C)c3nc21 (configuration not stated),97,7*,0,-4,i,1,41*,-53*
Cc1c(C(=O)N2CCN(c3ncccn3)CC2)oc2ccc(Cl)cc12,96,.,.,.,.,.,.,.
COC(=O)c1ccc(C)c(NS(=O)(=O)c2ccc(OC)cc2)c1,104,8.1*,-4,4,i,1,48*,i
Cn1c(=O)c2c(ncn2CCCC(=N)N2CCOCC2)n(C)c1=O,95,11*,-7,-7,i,1.1,78*,-72*
CCCc1c(CC)c(=N)c2ccccc2n1C,103,7.5*,2,2,i,1,64*,-58*
COc1ccc(C2NC(=S)NC(O)(C(F)(F)F)C2C(=O)c2cccs2)cc1 (configuration not stated),99,i,-13,-1,i,1,.,.
CCC[C@H]1COCCS(=O)(=O)N1Cc1ccccc1F,97,i,.,.,i,.,3,i
C#CCOCCOCCOCCNc1nc(N2CCN(C(=O)[C@H](CCCCN)n3cc([C@@H](N)C(C)CC)nn3)CC2)nc(N2CCN(C(=O)[C@H](CCCCN)n3cc([C@@H](N)CC(C)C)nn3)CC2)n1 (some centres not stated),95,6.5*,-16,-10,i,1.1,38*,-37*
COC(=O)c1cc(C(=O)N2CCN(c3cccc(Cl)c3)CC2)cc([N+](=O)[O-])c1,102,7.6*,-6,-8,i,1.1,33*,i
C=C1CCN(Cc2ccccc2)S(=O)(=O)c2ccccc21,94,9*,.,.,i,.,26*,i
COc1ccc(C)c(-n2c(=O)n(Cc3ccccc3)c(=O)c3[nH]cnc32)c1,95,i,.,.,i,.,.,.
COc1ccccc1C1CC(c2ccc(Cl)cc2)Nc2ncnn21 (configuration not stated),86,i,-1,-2,i,1,30*,i
CCCCCCCCCCC[N+](C)(C)CC/C=C1/c2ccccc2Sc2ccc(Cl)cc21,92,i,.,.,i,.,.,.
